Reference: ChEMBL document CHEMBL1275392, “Assessment of chemoselective neoglycosylation methods using chlorambucil as a model” (2010)

Legend:
Format in all cases: functional
786-0 [1] = experiment: Growth inhibition of human 786-0 cells after 7 days by celltiter-glo assay; details: 786-0, 168 h
U-251 = experiment: Growth inhibition of human U251 cells at 10 uM after 7 days by celltiter-glo assay; details: U-251, 168 h, read-out: GI
SNB-75 [2] = experiment: Growth inhibition of human SNB75 cells after 7 days by celltiter-glo assay; details: SNB-75, 168 h
SF-295 = experiment: Growth inhibition of human SF295 cells after 7 days by celltiter-glo assay; details: SF-295, 168 h
Malme-3M [3] = experiment: Growth inhibition of human MALME-3M cells after 7 days by celltiter-glo assay; details: 168 h
NCI-H522 = experiment: Growth inhibition of human NCI-H522 cells after 7 days by celltiter-glo assay; details: NCI-H522, 168 h
SK-MEL-2 [4] = experiment: Growth inhibition of human SK-MEL-2 cells at 10 uM after 7 days by celltiter-glo assay; details: SK-MEL-2, 168 h, read-out: GI
786-0 [5] = experiment: Growth inhibition of human 786-0 cells at 10 uM after 7 days by celltiter-glo assay; details: 786-0, 168 h, read-out: GI
A498 = experiment: Growth inhibition of human A498 cells after 7 days by celltiter-glo assay; details: A498, 168 h
HOP-62 = experiment: Growth inhibition of human HOP62 cells after 7 days by celltiter-glo assay; details: HOP-62, 168 h
CCRF-CEM [6] = experiment: Growth inhibition of human CCRF-CEM cells at 10 uM after 7 days by celltiter-glo assay; details: 168 h, read-out: GI
KM12 = experiment: Growth inhibition of human KM12 cells after 7 days by celltiter-glo assay; details: KM12, 168 h
CCRF-CEM [7] = experiment: Growth inhibition of human CCRF-CEM cells after 7 days by celltiter-glo assay; details: 168 h
SNB-19 [8] = experiment: Growth inhibition of human SNB19 cells at 10 uM after 7 days by celltiter-glo assay; details: SNB-19, 168 h, read-out: GI
OVCAR-3 = experiment: Growth inhibition of human OVCAR-3 cells after 7 days by celltiter-glo assay; details: OVCAR-3, 168 h
COLO 205 = experiment: Growth inhibition of human COLO205 cells at 10 uM after 7 days by celltiter-glo assay; details: COLO 205, 168 h, read-out: GI
BT-549 = experiment: Growth inhibition of human BT549 cells after 7 days by celltiter-glo assay; details: BT-549, 168 h
DU-145 = experiment: Growth inhibition of human DU145 cells at 10 uM after 7 days by celltiter-glo assay; details: DU-145, 168 h, read-out: GI
UO-31 = experiment: Growth inhibition of human UO31 cells after 7 days by celltiter-glo assay; details: UO-31, 168 h
HT-29 = experiment: Growth inhibition of human HT-29 cells after 7 days by celltiter-glo assay; details: HT-29, 168 h
NCI-H460 [9] = experiment: Growth inhibition of human NCI-H460 cells at 10 uM after 7 days by celltiter-glo assay; details: NCI-H460, 168 h, read-out: GI
PC-3 = experiment: Growth inhibition of human PC3 cells after 7 days by celltiter-glo assay; details: PC-3, 168 h
MDA-MB-231 [10] = experiment: Growth inhibition of human MDA-MB-231 cells after 7 days by celltiter-glo assay; details: MDA-MB-231, 168 h
[11] = Growth inhibition of human Hs 578T cells after 7 days by celltiter-glo assay; details: 168 h
HCT-116 = experiment: Growth inhibition of human HCT116 cells after 7 days by celltiter-glo assay; details: HCT-116, 168 h
NCI-H460 [12] = experiment: Growth inhibition of human NCI-H460 cells after 7 days by celltiter-glo assay; details: NCI-H460, 168 h
[13] = Growth inhibition of human p53 deficient H1299 cells after 7 days by celltiter-glo assay; details: NCI-H1299, 168 h
Method in brief: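 Cells seeded at 500 per well in 384-well plates. Compounds came from 30 mM DMSO stocks, serially diluted and tested in quadruplicate. Incubation was 7 d at 37 °C under 5% CO2. Calcein AM (10 μM) and EthD-1 were added, followed by a fluorescence read. CellTiter-Glo lysis was then done for 10 min at room temperature, with a luminescence read. GI50 came from curve fitting.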

OVCAR-4 = experiment: Growth inhibition of human OVCAR4 cells after 7 days by celltiter-glo assay; details: OVCAR-4, 168 h
SF-268 = experiment: Growth inhibition of human SF268 cells at 10 uM after 7 days by celltiter-glo assay; details: SF-268, 168 h, read-out: GI
NCI/ADR-RES = experiment: Growth inhibition of human NCI/ADR-RES cells at 10 uM after 7 days by celltiter-glo assay; details: 168 h, read-out: GI
NCI-H226 = experiment: Growth inhibition of human NCI-H226 cells after 7 days by celltiter-glo assay; details: NCI-H226, 168 h
SF-539 = experiment: Growth inhibition of human SF539 cells after 7 days by celltiter-glo assay; details: SF-539, 168 h
SNB-75 [14] = experiment: Growth inhibition of human SNB75 cells at 10 uM after 7 days by celltiter-glo assay; details: SNB-75, 168 h, read-out: GI
EKVX = experiment: Growth inhibition of human EKVX cells at 10 uM after 7 days by celltiter-glo assay; details: 168 h, read-out: GI
HCT-15 = experiment: Growth inhibition of human HCT15 cells at 10 uM after 7 days by celltiter-glo assay; details: HCT-15, 168 h, read-out: GI
SNB-19 [15] = experiment: Growth inhibition of human SNB19 cells after 7 days by celltiter-glo assay; details: SNB-19, 168 h
LOX IMVI = experiment: Growth inhibition of human LOXIMVI cells after 7 days by celltiter-glo assay; details: 168 h
MOLT-4 = experiment: Growth inhibition of human MOLT4 cells at 10 uM after 7 days by celltiter-glo assay; details: MOLT-4, 168 h, read-out: GI
SK-MEL-2 [16] = experiment: Growth inhibition of human SK-MEL-2 cells after 7 days by celltiter-glo assay; details: SK-MEL-2, 168 h
Malme-3M [17] = experiment: Growth inhibition of human MALME-3M cells at 10 uM after 7 days by celltiter-glo assay; details: 168 h, read-out: GI
MDA-MB-435 = experiment: Growth inhibition of human MDA-MB-435 cells at 10 uM after 7 days by celltiter-glo assay; details: MDA-MB-435, 168 h, read-out: GI
MDA-MB-231 [18] = experiment: Growth inhibition of human MDA-MB-231 cells at 10 uM after 7 days by celltiter-glo assay; details: MDA-MB-231, 168 h, read-out: GI
SW-620 = experiment: Growth inhibition of human SW620 cells after 7 days by celltiter-glo assay; details: SW-620, 168 h
MCF7 = experiment: Growth inhibition of human MCF7 cells at 10 uM after 7 days by celltiter-glo assay; details: MCF7, 168 h, read-out: GI
[19] = Ratio of compound GI50 to chlorambucil GI50 for human H1299 cells

CON(CCCc1ccc(N(CCCl)CCCl)cc1)C1OC[C@@H](O)[C@@H]1O (stereo not given in full)
GI50 (786-0 [1]): 6.16 µM | inhibition of growth at 10 µM (U-251): 59.9% | GI50 (SNB-75 [2]): 19.5 µM | GI50 (SF-295): 6.47 µM | GI50 (Malme-3M [3]): 20.2 µM | GI50 (NCI-H522): 10 µM | inhibition of growth at 10 µM (SK-MEL-2 [4]): 100% | inhibition of growth at 10 µM (786-0 [5]): 67.9% | GI50 (A498): 21.8 µM | GI50 (HOP-62): 8.28 µM | inhibition of growth at 10 µM (CCRF-CEM [6]): 21.2% | GI50 (KM12): 30 µM | GI50 (CCRF-CEM [7]): 2.36 µM | inhibition of growth at 10 µM (SNB-19 [8]): 65.8% | GI50 (OVCAR-3): 15.3 µM | inhibition of growth at 10 µM (COLO 205): 93.3% | GI50 (BT-549): 13.4 µM | inhibition of growth at 10 µM (DU-145): 56.8% | GI50 (UO-31): 0.856 µM | GI50 (HT-29): 0.41 µM | inhibition of growth at 10 µM (NCI-H460 [9]): 35.8% | GI50 (PC-3): 11.7 µM | GI50 (MDA-MB-231 [10]): 1.39 µM | GI50 [11]: 24.7 µM | GI50 (HCT-116): 14.5 µM | GI50 (NCI-H460 [12]): 1.7 µM | GI50 [13]: 0.37 µM | GI50 (OVCAR-4): 29.2 µM | inhibition of growth at 10 µM (SF-268): 67.8% | inhibition of growth at 10 µM (NCI/ADR-RES): 61.5% | GI50 (NCI-H226): 0.925 µM | GI50 (SF-539): 8.8 µM | inhibition of growth at 10 µM (SNB-75 [14]): 66.7% | inhibition of growth at 10 µM (EKVX): 91.2% | inhibition of growth at 10 µM (HCT-15): 77.1% | GI50 (SNB-19 [15]): 33.4 µM | GI50 (LOX IMVI): 8.61 µM | inhibition of growth at 10 µM (MOLT-4): 64.4% | GI50 (SK-MEL-2 [16]): 20.2 µM | inhibition of growth at 10 µM (Malme-3M [17]): 69.7% | inhibition of growth at 10 µM (MDA-MB-435): 83% | inhibition of growth at 10 µM (MDA-MB-231 [18]): 87.5% | GI50 (SW-620): 12.4 µM | inhibition of growth at 10 µM (MCF7): 32.4% | RatioGI50 [19]: 13
